Publication PMC10809330 (RSC Medicinal Chemistry, 2023)

Columns and labels:
[1] = system: phosphorylated TAK1 (S412); assay: pTAK1; format: cell-based, murine; conditions: MPC-11 cells, 0.1 or 0.5 μM, 48 h, western blot
How it was run: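 MPC-11 cells were seeded at 0.5–1 × 10^6, left 24 h, then treated with test compound at 0.1 or 0.5 μM or DMSO for 48 h. Cells were lysed in RIPA (pH 7.4) with protease inhibitors and 1 mM PMSF, and protein was measured by BCA. Lysates were run on 10% SDS-PAGE and blotted to PVDF. Blots were probed overnight at 4 °C for pTAK1, TAK1 and β-actin, then with HRP secondaries for 2 h at 24 °C. Detection was by chemiluminescence, with bands quantified relative to actin.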

TAK1 = target: T1, TAK1 (Homo sapiens, UniProt O43318); assay: TAK1 ADP-Glo kinase assay; format: biochemical; conditions: for TAK1 kinase inhibition: compound 500 nM
T1 sequence (O43318 1-303 limits assumed): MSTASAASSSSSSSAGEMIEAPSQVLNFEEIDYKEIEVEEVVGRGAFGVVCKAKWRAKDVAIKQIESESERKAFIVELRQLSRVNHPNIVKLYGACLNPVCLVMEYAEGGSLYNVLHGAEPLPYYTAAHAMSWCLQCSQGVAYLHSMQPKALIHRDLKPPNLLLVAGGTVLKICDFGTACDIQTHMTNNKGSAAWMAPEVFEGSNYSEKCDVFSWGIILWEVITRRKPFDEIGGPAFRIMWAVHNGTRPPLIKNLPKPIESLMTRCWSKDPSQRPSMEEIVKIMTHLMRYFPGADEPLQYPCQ
How it was run: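 Tiered TAK1 screen using the ADP-Glo kinase assay. Test compounds were first tested at 500 nM. Those exceeding 50% enzyme inhibition were retested at 100 nM, then at 20 nM. Values are means of triplicates with SD.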

PKAC alpha = PKAC alpha (Homo sapiens, UniProt P17612); assay: KinomeScan PKAC alpha; format: binding; conditions: in words
kinase anti-targets = assay: KinomeScan profiling, kinase anti-targets; format: binding; conditions: Eurofins KinomeScan; KIT, ZAP70, JAK2, RET, KDR, PDGFR, FGFR, EGFR, BRAF, AKT, AURKA or B
MPC-11 cells = assay: Cell viability assay; format: cell-based, murine; conditions: compound 200 nM
How it was run: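 MPC-11 cells were grown in DMEM with 10% FBS at 37 °C under 5% CO2 and kept below 10 passages. Cells were seeded at 4–5 × 10^3 per well, left 24 h, then exposed to test compound (screened at 1 and 0.2 μM) for 72 h. CellTiter-Blue was added for 3 h and fluorescence read at 560/590 nm. Runs were in triplicate, normalised to DMSO-treated cells.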

Structure (SMILES)	TAK1 kinase inhibition (TAK1)	other results
Cc1n[nH]c2ccc(-c3cnc4ccc(N5C[C@@H](C)O[C@@H](C)C5)nn34)cc12 [Compound 3, (2S,6R)-2,6-Dimethyl-4-(3-(3-methyl-1H-indazol-5-yl)imidazo[1,2-b]pyridazin-6-yl)morpholine]	–	levels of phosphorylated TAK1 (S412) compared to DMSO control [1]: successful in reducing levels of phosphorylated TAK1 (S412)
C[C@@H]1CN(c2ccc3ncc(-c4ccccc4)n3n2)C[C@H](C)O1 [Compound 5, (2S,6R)-2,6-Dimethyl-4-(3-phenylimidazo[1,2-b]pyridazin-6-yl)morpholine]	negligible kinase inhibition	–
C[C@@H]1CN(c2ccc3ncc(-c4ccc(C#N)cc4)n3n2)C[C@H](C)O1 [Compound 6, 4-(6-((2S,6R)-2,6-Dimethylmorpholino)imidazo[1,2-b]pyridazin-3-yl)benzonitrile]	moderate kinase inhibition	–
C[C@@H]1CN(c2ccc3ncc(-c4ccc(C(F)(F)F)cc4)n3n2)C[C@H](C)O1 [Compound 7, (2S,6R)-2,6-Dimethyl-4-(3-(4-(trifluoromethyl)phenyl)imidazo[1,2-b]pyridazin-6-yl)morpholine]	moderate kinase inhibition	–
C[C@@H]1CN(c2ccc3ncc(-c4cccc(S(C)(=O)=O)c4)n3n2)C[C@H](C)O1 [Compound 8, (2S,6R)-2,6-Dimethyl-4-(3-(3-(methylsulfonyl)phenyl)imidazo[1,2-b]pyridazin-6-yl)morpholine]	moderate kinase inhibition	–
C[C@@H]1CN(c2ccc3ncc(-c4ccc(F)cc4)n3n2)C[C@H](C)O1 [Compound 9, (2S,6R)-4-(3-(4-Fluorophenyl)imidazo[1,2-b]pyridazin-6-yl)-2,6-dimethylmorpholine]	moderate kinase inhibition	–
C[C@@H]1CN(c2ccc3ncc(-c4ccc(OC(F)(F)F)cc4)n3n2)C[C@H](C)O1 [Compound 11, (2S,6R)-2,6-Dimethyl-4-(3-(4-(trifluoromethoxy)phenyl)imidazo[1,2-b]pyridazin-6-yl)morpholine]	negligible kinase inhibition	–
C[C@@H]1CN(c2ccc3ncc(-c4ccc(C(N)=O)cc4)n3n2)C[C@H](C)O1 [Compound 12, 4-(6-((2S,6R)-2,6-Dimethylmorpholino)imidazo[1,2-b]pyridazin-3-yl)benzamide]	–	inhibition of TAK1 (TAK1; compound 100 nM): decrease in TAK1 kinase inhibition compared to the previous screening
CNC(=O)c1ccc(-c2cnc3ccc(N4C[C@@H](C)O[C@@H](C)C4)nn23)cc1 [Compound 13, 4-(6-((2S,6R)-2,6-dimethylmorpholino)imidazo[1,2-b]pyridazin-3-yl)-N-methylbenzamide]	moderate kinase inhibition	–
C[C@@H]1CN(c2ccc3ncc(-c4ccc(CC#N)cc4)n3n2)C[C@H](C)O1 [Compound 14, 2-(4-(6-((2S,6R)-2,6-Dimethylmorpholino)imidazo[1,2-b]pyridazin-3-yl)phenyl)acetonitrile]	moderate kinase inhibition	–
C[C@@H]1CN(c2ccc3ncc(-c4ccc(F)c(C#N)c4)n3n2)C[C@H](C)O1 [Compound 16, 5-(6-((2S,6R)-2,6-Dimethylmorpholino)imidazo[1,2-b]pyridazin-3-yl)-2-fluorobenzonitrile]	moderate kinase inhibition	–
C[C@@H]1CN(c2ccc3ncc(-c4ccncc4)n3n2)C[C@H](C)O1 [Compound 17, (2S,6R)-2,6-Dimethyl-4-(3-(pyridin-4-yl)imidazo[1,2-b]pyridazin-6-yl)morpholine]	moderate kinase inhibition	–
C[C@@H]1CN(c2ccc3ncc(-c4cccnc4)n3n2)C[C@H](C)O1 [Compound 18, (2S,6R)-2,6-Dimethyl-4-(3-(pyridin-3-yl)imidazo[1,2-b]pyridazin-6-yl)morpholine]	negligible kinase inhibition	–
C[C@@H]1CN(c2ccc3ncc(-c4cccc(C#N)c4)n3n2)C[C@H](C)O1 [Compound 19, 3-(6-((2S,6R)-2,6-Dimethylmorpholino)imidazo[1,2-b]pyridazin-3-yl)benzonitrile]	negligible kinase inhibition	–
C[C@@H]1CN(c2ccc3ncc(-c4ccc5cn[nH]c5c4)n3n2)C[C@H](C)O1 [Compound 21, (2S,6R)-4-(3-(1H-Indazol-6-yl)imidazo[1,2-b]pyridazin-6-yl)-2,6-dimethylmorpholine]	–	inhibition at 0.5 µM (TAK1; read-out: TAK1 kinase inhibition, compound 500 nM): < 50%
C[C@@H]1CN(c2ccc3ncc(-c4ccc5[nH]nc(C6CC6)c5c4)n3n2)C[C@H](C)O1 [Compound 26, (2S,6R)-4-(3-(3-Cyclopropyl-1H-indazol-5-yl)imidazo[1,2-b]pyridazin-6-yl)-2,6-dimethylmorpholine]	–	affinity for PKAC alpha (PKAC alpha): low affinity; levels of phosphorylated TAK1 (S412) compared to DMSO control [1]: successful in reducing levels of phosphorylated TAK1 (S412); inhibition of kinase anti-targets (kinase anti-targets): minimal inhibition
Cc1n[nH]c2ccc(-c3cnc4ccc(N5CCO[C@@H](C)C5)nn34)cc12 [Compound 33, (S)-2-Methyl-4-(3-(3-methyl-1H-indazol-5-yl)imidazo[1,2-b]pyridazin-6-yl)morpholine]	–	inhibition of MPC-11 (MPC-11 cells): inactive
CCCn1/c(=N/C(=O)c2cccc(C(N)=O)c2)[nH]c2ccccc21 [Takinib, reference compound]	–	levels of phosphorylated TAK1 (S412) compared to DMSO control [1]: did not show a significant difference
